Laboratory results published in ChEMBL document CHEMBL4177761, “Highlights of the Structure-Activity Relationships of Benzimidazole Linked Pyrrolidines Leading to the Discovery of the Hepatitis C Virus NS5A Inhibitor Pibrentasvir (ABT-530)” (J Med Chem, 2018).
Changes are numbered by the printed parent chain. In brackets after ≈: the same amount, converted by molar mass.

Assays:
[1] = system: T1, Nonstructural protein 5A (Hepatitis C virus), Q5L478 [Y93N]; test: Inhibition of NS5A Y93N mutant in HuH7 cell infected HCV genotype 1a H77 assessed as decrease in viral replication after 4 days by luciferase reporter gene assay relative to wild type protein; conditions: Hepatitis C virus (isolate H77)
T1 sequence (whole entry): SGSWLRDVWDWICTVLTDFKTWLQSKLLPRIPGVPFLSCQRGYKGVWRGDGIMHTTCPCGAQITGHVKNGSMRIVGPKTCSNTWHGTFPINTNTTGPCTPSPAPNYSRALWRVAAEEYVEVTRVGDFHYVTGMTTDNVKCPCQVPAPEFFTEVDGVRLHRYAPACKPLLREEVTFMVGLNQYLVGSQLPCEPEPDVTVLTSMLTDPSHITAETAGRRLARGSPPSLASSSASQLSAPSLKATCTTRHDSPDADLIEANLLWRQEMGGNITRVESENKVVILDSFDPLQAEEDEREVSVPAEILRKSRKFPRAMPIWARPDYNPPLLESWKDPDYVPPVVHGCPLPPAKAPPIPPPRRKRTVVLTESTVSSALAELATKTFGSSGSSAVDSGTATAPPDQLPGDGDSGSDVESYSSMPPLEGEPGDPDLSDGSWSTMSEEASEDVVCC
Summary of the method: (§1)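 Stable subgenomic luciferase replicons in Huh-7 cells: genotype 1a-H77 carrying NS5A substitutions M28T, Q30E, Q30R, Y93C, Y93H or Y93N, tested alongside the wild-type replicon. Cells are incubated 4 days with compound in DMEM with 5% FBS. Luciferase read-out, EC50 by 4-parameter logistic fit, and fold change versus wild type.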

[2] = system: T2, Nonstructural protein 5A (Hepatitis C virus), Q5L478 [Y93H]; test: Inhibition of NS5A Y93H mutant in HuH7 cell infected HCV genotype 1a H77 assessed as decrease in viral replication after 4 days by luciferase reporter gene assay relative to wild type protein; conditions: Hepatitis C virus (isolate H77); summary of the method: as §1
T2 sequence (whole entry): T1 sequence (whole entry) with N93H

[3] = target: T3, Nonstructural protein 5A (Hepatitis C virus) (UniProt Q5L478); test: Inhibition of NS5A Q30E mutant in HuH7 cell infected HCV genotype 1a H77 assessed as decrease in viral replication after 4 days by luciferase reporter gene assay relative to wild type protein; conditions: Hepatitis C virus (isolate H77); summary of the method: as §1
T3 sequence (whole entry): T1 sequence (whole entry) with N93Y

[4] = system: T4, Nonstructural protein 5A (Hepatitis C virus), Q5L478 [Y93C]; test: Inhibition of NS5A Y93C mutant in HuH7 cell infected HCV genotype 1a H77 assessed as decrease in viral replication after 4 days by luciferase reporter gene assay relative to wild type protein; conditions: Hepatitis C virus (isolate H77); summary of the method: as §1
T4 sequence (whole entry): T1 sequence (whole entry) with N93C

[5] = system: T2, Nonstructural protein 5A (Hepatitis C virus), Q5L478 [Y93H]; test: Inhibition of NS5A Y93H mutant in HuH7 cell infected HCV genotype 1b Con1 assessed as decrease in viral replication after 4 days by luciferase reporter gene assay relative to wild type protein; conditions: Hepatitis C virus (isolate Con1)
Summary of the method: as §1, with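 “1b-Con1” for “1a-H77”, “NS5A” for “NS5A substitutions M28T, Q30E, Q30R, Y93C,”, “from a” for “by”, “expressed as” for “and”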

[6] = target: T3, Nonstructural protein 5A (Hepatitis C virus); test: Inhibition of NS5A M28T mutant in HuH7 cell infected HCV genotype 1a H77 assessed as decrease in viral replication after 4 days by luciferase reporter gene assay relative to wild type protein; conditions: Hepatitis C virus (isolate H77); summary of the method: as §1
[7] = target: T3, Nonstructural protein 5A (Hepatitis C virus); test: Inhibition of NS5A Q30R mutant in HuH7 cell infected HCV genotype 1a H77 assessed as decrease in viral replication after 4 days by luciferase reporter gene assay relative to wild type protein; conditions: Hepatitis C virus (isolate H77); summary of the method: as §1
[8] = system: T1, Nonstructural protein 5A (Hepatitis C virus), Q5L478 [Y93N]; test: Inhibition of NS5A Y93N mutant in HuH7 cell infected HCV genotype 1b Con1 assessed as decrease in viral replication after 4 days by luciferase reporter gene assay relative to wild type protein; conditions: Hepatitis C virus (isolate Con1)
Summary of the method: as §1, with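 “1b-Con1” for “1a-H77”, “NS5A” for “NS5A substitutions M28T, Q30E, Q30R, Y93C,”, “from a” for “by”, “expressed as” for “and”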

[9] = Solubility of the compound by CLND method; type: physicochemical
[10] = AUC (0 to infinity) in mouse at 3 mg/kg, po by LC-MS method; type: ADME, organism-based; parameters: dose 3 mg/kg, route oral, time infinity; conditions: in vivo
Summary of the method: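 Single dose, 3 mg/kg, in mouse or rat. IV vehicle: DMSO:Tween 80:PEG-400:D5W 2:5:20:73 (v/v). PO vehicle: Phosol 53 MCT:PEG-400:Poloxamer 124:Cremophor RH40 40:20:20:20 (w/w). Acetonitrile protein precipitation, then LC-MS/MS in negative-ion MRM against an internal standard; LOQ ~20 ng/mL.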

[11] = Intrinsic clearance in human microsomes; type: ADME, Microsome
[12] = Intrinsic clearance in rat microsomes; type: ADME, Microsome
[13] = Lipophilicity, log D of the compound by HPLC method; type: physicochemical

SMILES | fold change (FC) [1] | fold change (FC) [2] | fold change (FC) [3] | fold change (FC) [4] | fold change (FC) [5] | fold change (FC) [6] | fold change (FC) [7] | fold change (FC) [8] | solubility kinetic [9] [µM] | AUC(0-inf) [10] [ng·h/mL] | CLint scaled [11] [mL/min/kg] | CLint scaled [12] [mL/min/kg] | logD [13]
COC(=O)N[C@H](C(=O)N1CCC[C@H]1c1nc2cc(F)c([C@H]3CC[C@H](c4cc5[nH]c([C@@H]6CCCN6C(=O)[C@@H](NC(=O)OC)C6CCOCC6)nc5cc4F)N3c3cc(F)c(N4CCC(c5ccccc5)CC4)c(F)c3)cc2[nH]1)C1CCOCC1 | 2 | 3 | 1 |  |  |  |  |  |  |  |  |  | 
COC(=O)N[C@H](C(=O)N1CCC[C@H]1c1nc2cc(F)c([C@H]3CC[C@H](c4cc5[nH]c([C@@H]6CCCN6C(=O)[C@@H](NC(=O)OC)C6CCOCC6)nc5cc4F)N3c3cc(F)c(N4CCC(c5ccc(F)cc5)CC4)c(F)c3)cc2[nH]1)C1CCOCC1 | 2 | 2 | 1 |  |  |  |  |  |  |  |  |  | 
COC(=O)N[C@H](C(=O)N1CCC[C@H]1c1nc2ccc([C@H]3CC[C@H](c4ccc5nc([C@@H]6CCCN6C(=O)[C@@H](NC(=O)OC)C(C)C)[nH]c5c4)N3c3cc(F)c(N4CCC(c5ccc(F)cc5)CC4)c(F)c3)cc2[nH]1)C(C)C | 25 | 20 | 20 | 3 | 2 | 2 | 3 |  |  |  |  |  | 
COC(=O)N[C@H](C(=O)N1CCC[C@H]1c1nc2ccc([C@H]3CC[C@H](c4ccc5nc([C@@H]6CCCN6C(=O)[C@@H](NC(=O)OC)C(C)C)[nH]c5c4)N3c3ccc(Cl)cc3)cc2[nH]1)C(C)C | 1160 | 670 | 83 | 22 | 1 | 28 | 44 |  |  |  |  |  | 
COC(=O)N[C@H](C(=O)N1CCC[C@H]1c1nc2ccc([C@H]3CC[C@H](c4ccc5nc([C@@H]6CCCN6C(=O)[C@@H](NC(=O)OC)C(C)C)[nH]c5c4)N3c3ccc(-c4ccccc4)cc3)cc2[nH]1)C(C)C | 827 | 329 | 47 | 24 | 1 |  | 10 | 1 |  |  |  |  | 
COC(=O)N[C@H](C(=O)N1CCC[C@H]1c1nc2cc(F)c([C@H]3CC[C@H](c4cc5[nH]c([C@@H]6CCCN6C(=O)[C@@H](NC(=O)OC)[C@@H](C)OC)nc5cc4F)N3c3cc(F)c(N4CCC(c5ccccc5)CC4)c(F)c3)cc2[nH]1)[C@@H](C)OC | 5 | 6 | 2 | 1 | 1 | 1 | 1 | 0.3 |  |  |  |  | 
COC(=O)N[C@H](C(=O)N1CCC[C@H]1c1nc2cc([C@H]3CC[C@H](c4ccc5[nH]c([C@@H]6CCCN6C(=O)[C@@H](NC(=O)OC)C(C)C)nc5c4)N3c3cc(F)c(N4CCC(c5ccccc5)CC4)c(F)c3)ccc2[nH]1)C(C)C |  |  |  |  |  |  |  |  | 1.1 (≈ 1.13 µg/mL) | 6830 | < 25 | 53.3 | 
COC(=O)N[C@H](C(=O)N1CCC[C@H]1c1nc2cc(F)c([C@H]3CC[C@H](c4cc5[nH]c([C@@H]6CCCN6C(=O)[C@@H](NC(=O)OC)C(C)C)nc5cc4F)N3c3cc(F)c(N4CCC(c5ccccc5)CC4)c(F)c3)cc2[nH]1)C(C)C | 50 | 49 | 12 | 6 | 1 | 1 | 2 | 1 |  |  |  |  | 
COC(=O)N[C@H](C(=O)N1CCC[C@H]1c1nc2ccc([C@H]3CC[C@H](c4ccc5nc([C@@H]6CCCN6C(=O)[C@@H](NC(=O)OC)C(C)C)[nH]c5c4)N3c3ccc(N4CCC(c5ccccc5)CC4)cc3)cc2[nH]1)C(C)C |  |  |  |  |  |  |  |  | 0.82 (≈ 0.813 µg/mL) |  | < 25 | 46.7 | 5.4
COC(=O)N[C@H](C(=O)N1CCC[C@H]1c1nc2cc([C@H]3CC[C@H](c4ccc5[nH]c([C@@H]6CCCN6C(=O)[C@@H](NC(=O)OC)C(C)C)nc5c4)N3c3cc(F)c(N4CCC(c5ccc(F)cc5)CC4)c(F)c3)ccc2[nH]1)C(C)C |  |  |  |  |  |  |  |  | 0.9 (≈ 0.941 µg/mL) | 4590 | < 25 | 53.3 | 5.8
COC(=O)N[C@H](C(=O)N1CCC[C@H]1c1nc2ccc([C@H]3CC[C@H](c4ccc5nc([C@@H]6CCCN6C(=O)[C@@H](NC(=O)OC)C(C)C)[nH]c5c4)N3c3ccc(C4CCCCC4)cc3)cc2[nH]1)C(C)C |  | > 577 | > 90 | > 30 | 1 | > 17 | > 30 |  |  |  |  |  | 
COC(=O)N[C@H](C(=O)N1CCC[C@H]1c1nc2ccc([C@H]3CC[C@H](c4ccc5nc([C@@H]6CCCN6C(=O)[C@@H](NC(=O)OC)C(C)C)[nH]c5c4)N3c3cc(F)c(N4CCC(c5ccccc5)CC4)c(F)c3)cc2[nH]1)C(C)C | 145 | 72 | 69 | 6 | 1 | 3 | 7 | 1 |  |  |  |  | 
COC(=O)N[C@H](C(=O)N1CCC[C@H]1c1nc2cc([C@H]3CC[C@H](c4ccc5[nH]c([C@@H]6CCCN6C(=O)[C@@H](NC(=O)OC)C(C)C)nc5c4)N3c3cc(F)c(N4CCCCC4)c(F)c3)ccc2[nH]1)C(C)C | 510 | 241 | 134 | 9 | 1 | 5 | 13 |  | 0.7 (≈ 0.666 µg/mL) | 1790 | 175 | 187 | 
